Measured values reported in ChEMBL document CHEMBL1177861, “Structural determinants of resveratrol for cell proliferation inhibition potency: experimental and docking studies of new analogs” (Eur J Med Chem, 2010).
Active and inactive are the calls of the source. No cut-off for these calls is given here.

Tests used:
SW480 [1] = assay: Antiproliferative activity against human SW480 cells assessed as cell viability using propidium iodide staining after 48 hrs; type: functional, cell-based; conditions: for IC50: SW480, 48 h
Procedure, shortened: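 SW480 cells grown in RPMI with 10% FBS and 1% antibiotics; 30,000 cells/well seeded, treated after 24 h with compound in 0.1% DMSO (1 nM to 100 µM; 0.1% DMSO control). At 48 h adherent (trypsinized) plus detached cells stained with 1 µg/mL propidium iodide, counted by flow cytometry. IC50 from parametric regression of % viable cells vs control; triplicate wells, three experiments.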

SW480 [2] = assay: Cell cycle arrest in human SW480 cells assessed as disturbance of diploid cells at 30 uM after 48 hrs by flow cytometry; type: functional, cell-based
Procedure, shortened: (§1)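 SW480 cells treated 48 h at 30 µM in 0.1% DMSO medium. DNA content measured by propidium iodide flow cytometry. Cells gated as 2n G0/G1, S (2<n<4), 4n G2/M and >4n (polyploid). Data are means ± SD of a representative experiment among three independent.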

SW480 [3] = assay: Cell cycle arrest in human SW480 cells assessed as polyploid cells generation at 30 uM after 48 hrs by flow cytometry; type: functional, cell-based; procedure, shortened: as §1
SW480 [4] = assay: Cell cycle arrest in human SW480 cells assessed as tetraploid cells generation at 30 uM after 48 hrs by flow cytometry; type: functional, cell-based; procedure, shortened: as §1
SW480 [5] = assay: Cell cycle arrest in human SW480 cells assessed as accumulation at G0/G1 phase at 30 uM after 48 hrs by flow cytometry; type: functional; procedure, shortened: as §1
SW480 [6] = assay: Cell cycle arrest in human SW480 cells assessed as accumulation at S phase at 30 uM after 48 hrs by flow cytometry; type: functional; procedure, shortened: as §1
SW480 [7] = assay: Cell cycle arrest in human SW480 cells assessed as 4n cells at 30 uM after 48 hrs by flow cytometry; type: functional; procedure, shortened: as §1
SW480 [8] = assay: Cell cycle arrest in human SW480 cells assessed as >4n cells at 30 uM after 48 hrs by flow cytometry; type: functional; procedure, shortened: as §1
SW480 [9] = assay: Cell cycle arrest in human SW480 cells assessed as accumulation of polyploid cells at 0.5 uM after 48 hrs by microscopic analysis; type: functional, cell-based
Procedure, shortened: (§2)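 SW480 cells left untreated or exposed to 0.5 µM for 48 h. Actin was immunostained (Alexa 488) to show cell shape and nuclei were stained with Hoechst 33342. Fluorescence microscopy at 100x with identical settings; example of three independent experiments.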

SW480 [10] = assay: Cell cycle arrest in human SW480 cells assessed as increase of 4n and >4n cells at 0.2 uM after 48 hrs by flow cytometry; type: functional, cell-based
Procedure, shortened: (§3)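 SW480 cells treated for 48 h at 0.2, 0.5 or 1.0 µM. DNA content was read by propidium iodide staining and flow cytometry. Populations were gated as 2n G0/G1, S (2<n<4), 4n G2/M and >4n. Means ± SD of a representative experiment out of three.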

SW480 [11] = assay: Cell cycle arrest in human SW480 cells assessed as increase of 4n and >4n cells at 1 uM after 48 hrs by flow cytometry; type: functional, cell-based; procedure, shortened: as §3
SW480 [12] = assay: Antiproliferative activity against human SW480 cells assessed as cell viability using propidium iodide staining; type: functional, cell-based; conditions: TDE = time-dependent effect
Procedure, shortened: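 SW480 colon carcinoma cells grown in RPMI with 10% FBS and 1% antibiotics. 30,000 cells/well were seeded, then treated after 24 h in medium with 0.1% DMSO (vehicle control 0.1% DMSO) at 1 nM to 100 µM for 48 h. Adherent plus detached cells were stained with 1 µg/mL propidium iodide and counted by flow cytometry. IC50 came from parametric regression of % viable cells vs control. Triplicate wells, three experiments.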

SW480 [13] = assay: Antiproliferative activity against human SW480 cells assessed as cell viability using propidium iodide staining at 0.2 uM after 72 hrs; type: functional, cell-based
Procedure, shortened: (§4)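 SW480 cells (RPMI, 10% FBS, 1% antibiotics) seeded at 30,000/well and treated 24 h later in 0.1% DMSO medium; 0.1% DMSO alone as control. After 24, 48 and 72 h, trypsinized adherent plus detached cells were labelled with 1 µg/mL propidium iodide and viable (PI-excluding) cells counted by flow cytometry. Triplicate wells; representative of three experiments, means ± SD.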

SW480 [14] = assay: Antiproliferative activity against human SW480 cells assessed as cell viability using propidium iodide staining at 0.5 uM after 72 hrs; type: functional, cell-based; procedure, shortened: as §4
SW480 [15] = assay: Cell cycle arrest in human SW480 cells assessed as increase of 4n and >4n cells at 0.5 uM after 48 hrs by flow cytometry; type: functional, cell-based; procedure, shortened: as §3
SW480 [16] = assay: Cell cycle arrest in human SW480 cells assessed as mitotic disturbances using Hoechst staining at 0.5 uM after 48 hrs by microscopic analysis; type: functional, cell-based; procedure, shortened: as §2
SW480 [17] = assay: Cell cycle arrest in human SW480 cells assessed as cytokinesis cells at 0.5 uM after 48 hrs by microscopic analysis; type: functional, cell-based; procedure, shortened: as §2
SW480 [18] = assay: Antiproliferative activity against human SW480 cells assessed as cell viability using propidium iodide staining after 48 hrs; conditions: SW480, 48 h

Structure (SMILES) | IC50 (SW480 [1]) | Activity (SW480 [2]) | Activity (SW480 [3]) | Activity (SW480 [4]) | other results
COc1ccc(/C=C/c2cc(OC)cc(OC)c2O)cc1 | 43 µM | Active | Active | Active | –
COc1cc(/C=C\c2ccc(OC)c(OC)c2)cc(OC)c1 [(Z)-3,4,3',5'-TETRAMETHOXYSTILBENE] | 9.5 µM | Active | Active | Active | –
COc1cc(/C=C/c2ccc(OC)c(OC)c2)cc(OC)c1 [(E)-3,4,3',5'-TETRAMETHOXYSTILBENE] | 100 µM | – | – | – | Activity (SW480 [5]): 50%; Activity (SW480 [6]): 15%; Activity (SW480 [7]): 25%; Activity (SW480 [8]): 10%
COc1cc(/C=C\c2cc(OC)cc(OC)c2O)cc(OC)c1 | 7 µM | Active | Active | Active | –
Oc1ccc(/C=C/c2cc(O)cc(O)c2)cc1 [RESVERATROL] | 20 µM | – | – | – | –
COc1cc(/C=C/c2cc(OC)cc(OC)c2O)cc(OC)c1 | 17 µM | – | – | – | Activity (SW480 [5]): 50%; Activity (SW480 [6]): 15%; Activity (SW480 [7]): 25%; Activity (SW480 [8]): 10%
Oc1ccc(/C=C\c2cc(O)cc(O)c2)cc1 [CIS-RESVERATROL] | 90 µM | – | – | – | Activity (SW480 [5]): 50%; Activity (SW480 [6]): 15%; Activity (SW480 [7]): 25%; Activity (SW480 [8]): 10%
COc1ccc(/C=C\c2cc(OC)cc(OC)c2O)cc1 | 18 µM | Active | Active | Active | –
COc1cc(/C=C\c2cc(OC)cc(OC)c2)cc(OC)c1 | 13 µM | Active | Active | Active | –
COc1cc(/C=C\c2ccc(OC)c(OC)c2)c(O)c(OC)c1 | 10 µM | Active | Active | Active | –
COc1cc(/C=C/c2cc(OC)cc(OC)c2)cc(OC)c1 | 48 µM | – | – | – | Activity (SW480 [5]): 50%; Activity (SW480 [6]): 15%; Activity (SW480 [7]): 25%; Activity (SW480 [8]): 10%
COc1ccc(/C=C/c2cc(OC)cc(OC)c2)cc1 [TRISMETHOXYRESVERATROL] | 54 µM | Active | Active | Active | –
COc1cc(/C=C/c2ccc(OC)c(OC)c2)c(O)c(OC)c1 | 42 µM | – | – | – | –
COc1ccc(/C=C\c2cc(OC)cc(OC)c2)cc1 [8Z-3,4',5-TRIMETHOXYSTILBENE] | 0.3 µM | Active | Active | Active | Activity (SW480 [1]): Dose-dependent effect; Activity (SW480 [9]): Active; Activity (SW480 [10]): inactive; Activity (SW480 [11]): Active; Activity (SW480 [12]): tde; Activity (SW480 [13]): inactive; Activity (SW480 [14]): inactive; Activity (SW480 [15]): Active; Activity (SW480 [16]): Active; Activity (SW480 [17]): Active; IC50 (SW480 [18]): 0.3 µM
